The target in experiment [1] is Plasminogen (Homo sapiens) (UniProt P00747). The experiment is described as follows: Allosteric inhibition of full length human plasmin by using chromogenic substrate spectrozyme PL preincubated for 5 mins followed by substrate addition by spectrophotometric method. The method in brief: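 Inhibitor added from 0–20 mM aqueous stocks, or vehicle. After 5 min, Spectrozyme PL added (1 mM stock). Residual activity taken from initial rate of A405 rise. Logistic fit gives IC50, efficacy and Hill slope.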

Experiment [2] has the same target. Conditions: 200 uM.
A further experiment is filed under the species Homo sapiens. In words: Inhibition of human chymotrypsin using chromogenic substrate spectrozyme Cty preincubated for 5 mins followed by substrate addition by spectrophotometric method. The procedure, abridged:
(§1)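 Tris-HCl pH 7.4 buffer (100 mM NaCl, 2.5 mM CaCl2, 0.1% PEG8000, 0.02% Tween80) at 37 °C; factor IXa buffer also held 33% ethylene glycol. Final enzyme: factor Xa 1.09 nM, XIa 0.75 nM, XIIa 10 nM, IXa 250 nM, trypsin 0.145 µg/mL, chymotrypsin […]. Inhibitor from 0–20 mM stock, 5 min preincubation, then substrate. Initial A405 rate, sigmoidal dose–response fit.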

The target in experiment [3] is Prothrombin (Homo sapiens) (UniProt P00734). In words: Inhibition of human thrombin by using chromogenic substrate spectrozyme TH preincubated for 5 mins followed by substrate addition by spectrophotometric method. The procedure, abridged: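 Thrombin at 6 nM final, 25 °C, in 20 mM Tris-HCl pH 7.4 with 100 mM NaCl, 2.5 mM CaCl2, 0.1% PEG8000, 0.02% Tween80. Inhibitor (0–20 mM stock) or vehicle preincubated 5 min with enzyme. Spectrozyme TH added (1.0 mM stock). Residual activity read as initial rate of A405 increase and fitted to a sigmoidal dose–response curve.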

Experiment [4] concerns the target Coagulation factor XI (Homo sapiens) (UniProt P03951). The experiment is described as follows: Inhibition of human F11a by using chromogenic substrate S-2366 preincubated for 5 mins followed by substrate addition by spectrophotometric method. The procedure, abridged:
as §1

The target of experiment [5] is Plasminogen (Homo sapiens) (UniProt P00747). In words: Binding affinity to human plasmin assessed as loss of intrinsic tryptophan fluorescence at 250 uM by spectrofluorometric method.
In experiment [6] the target is Coagulation factor X (Homo sapiens) (UniProt P00742). In words: Inhibition of human F10a by using chromogenic substrate spectrozyme F10a preincubated for 5 mins followed by substrate addition by spectrophotometric method. The method in brief:
as §1

Each structure is given as a SMILES string. The source made the active and inactive calls. The rule behind the calls is not given here.

Drawing on ChEMBL document CHEMBL4043061, “Potent, Selective, Allosteric Inhibition of Human Plasmin by Sulfated Non-Saccharide Glycosaminoglycan Mimetics” (J Med Chem, 2017), this text covers Efficacy, inhibition and Activity for 16 compounds.

Plasminogen (Homo sapiens), sequence (P00747 97-580 limits assumed): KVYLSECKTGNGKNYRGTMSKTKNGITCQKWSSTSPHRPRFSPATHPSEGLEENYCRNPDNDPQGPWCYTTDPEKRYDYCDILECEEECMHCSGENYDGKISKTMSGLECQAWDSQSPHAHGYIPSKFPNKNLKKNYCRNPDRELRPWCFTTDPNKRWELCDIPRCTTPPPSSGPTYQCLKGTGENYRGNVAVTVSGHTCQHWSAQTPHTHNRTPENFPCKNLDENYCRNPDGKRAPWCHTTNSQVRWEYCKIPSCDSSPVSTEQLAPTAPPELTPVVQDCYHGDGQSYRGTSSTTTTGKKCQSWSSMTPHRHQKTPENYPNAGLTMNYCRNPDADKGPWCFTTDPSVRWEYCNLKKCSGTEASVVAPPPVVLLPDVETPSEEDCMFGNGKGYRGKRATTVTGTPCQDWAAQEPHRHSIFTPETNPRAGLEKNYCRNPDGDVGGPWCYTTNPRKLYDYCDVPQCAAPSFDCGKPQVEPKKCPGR
Plasminogen (Homo sapiens), sequence (P00747 581-810 limits assumed): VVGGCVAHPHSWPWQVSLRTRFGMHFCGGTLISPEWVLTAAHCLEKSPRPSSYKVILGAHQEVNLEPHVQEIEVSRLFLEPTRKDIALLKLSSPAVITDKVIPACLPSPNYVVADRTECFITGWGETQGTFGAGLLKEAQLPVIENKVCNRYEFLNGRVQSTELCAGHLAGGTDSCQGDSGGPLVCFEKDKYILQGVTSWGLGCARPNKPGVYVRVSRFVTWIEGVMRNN
Coagulation factor XI (Homo sapiens), sequence (P03951 19-387 limits assumed): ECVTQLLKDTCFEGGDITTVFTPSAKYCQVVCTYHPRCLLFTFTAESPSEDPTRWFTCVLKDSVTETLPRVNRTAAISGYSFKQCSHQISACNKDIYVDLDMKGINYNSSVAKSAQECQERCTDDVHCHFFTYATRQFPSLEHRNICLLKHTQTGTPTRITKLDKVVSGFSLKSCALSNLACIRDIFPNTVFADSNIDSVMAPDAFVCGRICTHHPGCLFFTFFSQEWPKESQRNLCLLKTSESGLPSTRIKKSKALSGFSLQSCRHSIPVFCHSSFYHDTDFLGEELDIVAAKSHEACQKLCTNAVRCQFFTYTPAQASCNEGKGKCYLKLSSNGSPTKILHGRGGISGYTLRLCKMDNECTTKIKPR
Coagulation factor XI (Homo sapiens), sequence (P03951 388-625 limits assumed): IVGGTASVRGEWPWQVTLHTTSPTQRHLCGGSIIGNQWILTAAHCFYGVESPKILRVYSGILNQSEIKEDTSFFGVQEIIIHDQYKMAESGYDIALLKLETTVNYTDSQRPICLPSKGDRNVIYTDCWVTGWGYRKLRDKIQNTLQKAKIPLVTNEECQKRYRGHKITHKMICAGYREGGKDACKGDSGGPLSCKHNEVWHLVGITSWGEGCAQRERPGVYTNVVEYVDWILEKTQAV
Coagulation factor X (Homo sapiens), sequence (P00742 41-179 limits assumed): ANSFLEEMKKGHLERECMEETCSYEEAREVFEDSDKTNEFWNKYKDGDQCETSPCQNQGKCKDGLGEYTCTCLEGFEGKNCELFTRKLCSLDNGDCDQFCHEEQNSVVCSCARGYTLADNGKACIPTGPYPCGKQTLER
Coagulation factor X (Homo sapiens), sequence (P00742 235-488 limits assumed): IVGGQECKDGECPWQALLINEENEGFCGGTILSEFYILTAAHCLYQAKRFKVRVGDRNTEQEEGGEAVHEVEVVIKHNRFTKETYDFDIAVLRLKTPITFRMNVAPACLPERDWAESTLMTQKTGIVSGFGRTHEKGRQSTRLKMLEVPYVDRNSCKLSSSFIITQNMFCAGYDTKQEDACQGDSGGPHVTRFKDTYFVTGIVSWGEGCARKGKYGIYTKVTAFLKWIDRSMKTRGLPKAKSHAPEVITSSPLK

In experiment [1], `O=c1c(OS(=O)(=O)O)c(-c2ccc(OS(=O)(=O)O)c(OS(=O)(=O)O)c2)oc2cc(OS(=O)(=O)O)cc(OCc3cccc(COc4cc(OS(=O)(=O)O)cc5oc(-c6ccc(OS(=O)(=O)O)c(OS(=O)(=O)O)c6)c(OS(=O)(=O)O)c(=O)c45)c3)c12` registered an Efficacy of 107%. Turning to `O=c1c(OS(=O)(=O)O)c(-c2ccc(OS(=O)(=O)O)c(OS(=O)(=O)O)c2)oc2cc(OS(=O)(=O)O)cc(OCc3ccc(-c4ccc(COc5cc(OS(=O)(=O)O)cc6oc(-c7ccc(OS(=O)(=O)O)c(OS(=O)(=O)O)c7)c(OS(=O)(=O)O)c(=O)c56)cc4)cc3)c12`, the Efficacy in experiment [1] is 80%.

For `O=c1c(OS(=O)(=O)O)c(-c2ccc(OS(=O)(=O)O)c(OS(=O)(=O)O)c2)oc2cc(OS(=O)(=O)O)cc(OCc3ccc(COc4cc(OS(=O)(=O)O)cc5oc(-c6ccc(OS(=O)(=O)O)c(OS(=O)(=O)O)c6)c(OS(=O)(=O)O)c(=O)c45)cc3)c12`, the inhibition entry in experiment [2] is “Active”. Also, the Efficacy in the experiment listed under Homo sapiens is 92%; in experiment [3], 77%; in experiment [4], 93%; in experiment [1], 93 to 98%. In experiment [1], `O=c1cc(-c2ccc(OS(=O)(=O)O)cc2)oc2cc(OS(=O)(=O)O)cc(OCCOc3cc(OS(=O)(=O)O)cc4oc(-c5ccc(OS(=O)(=O)O)cc5)cc(=O)c34)c12` returned an Efficacy of 79%. Same read-out and setting: as for `O=c1cc(-c2ccc(OS(=O)(=O)O)cc2)oc2cc(OS(=O)(=O)O)cc(OCc3ccc(-c4ccc(COc5cc(OS(=O)(=O)O)cc6oc(-c7ccc(OS(=O)(=O)O)cc7)cc(=O)c56)cc4)cc3)c12`, the figure is 79%. As to `Cc1cc(COc2cc(OS(=O)(=O)O)cc3oc(-c4ccc(OS(=O)(=O)O)cc4)cc(=O)c23)c(C)cc1COc1cc(OS(=O)(=O)O)cc2oc(-c3ccc(OS(=O)(=O)O)cc3)cc(=O)c12`, in experiment [5], the Activity is 108%. In addition, the Efficacy in experiment [1] was determined as 94%. As to `O=c1cc(-c2ccc(OS(=O)(=O)O)cc2)oc2cc(OS(=O)(=O)O)cc(OCc3cccc(COc4cc(OS(=O)(=O)O)cc5oc(-c6ccc(OS(=O)(=O)O)cc6)cc(=O)c45)c3)c12`, in experiment [1], the Efficacy is 86%.

In experiment [1], `O=c1cc(-c2ccc(OS(=O)(=O)O)cc2)oc2cc(OS(=O)(=O)O)cc(OCc3cccc(COc4cc(OS(=O)(=O)O)cc5oc(-c6ccc(OS(=O)(=O)O)cc6)cc(=O)c45)n3)c12` gave an Efficacy of 63%. The same measure, in the same setting: as for `O=c1cc(-c2ccc(OS(=O)(=O)O)cc2)oc2cc(OS(=O)(=O)O)cc(OCCCCOc3cc(OS(=O)(=O)O)cc4oc(-c5ccc(OS(=O)(=O)O)cc5)cc(=O)c34)c12`, the figure is 90%. On to `O=c1c(O)c(-c2ccc(O)c(O)c2)oc2cc(O)cc(OCc3ccc(COc4cc(O)cc5oc(-c6ccc(O)c(O)c6)c(O)c(=O)c45)cc3)c12`, for which the Efficacy in experiment [6] came to 104%; in experiment [3], 91%; in experiment [4], 109%; in experiment [1], 111%. In the case of `O=c1cc(-c2ccc(OS(=O)(=O)O)cc2)oc2cc(OS(=O)(=O)O)cc(OC/C=C/COc3cc(OS(=O)(=O)O)cc4oc(-c5ccc(OS(=O)(=O)O)cc5)cc(=O)c34)c12`, the Activity in experiment [5] was found to be 101%. The same compound showed an Efficacy in experiment [1] of 90%. With `O=c1cc(-c2ccc(OS(=O)(=O)O)cc2)oc2cc(OS(=O)(=O)O)cc(OCc3ccc(COc4cc(OS(=O)(=O)O)cc5oc(-c6ccc(OS(=O)(=O)O)c(OS(=O)(=O)O)c6)c(OS(=O)(=O)O)c(=O)c45)cc3)c12`, the Efficacy in experiment [1] was determined as 109%. Still for that read-out and setting: with `O=c1cc(-c2ccc(OS(=O)(=O)O)cc2)oc2cc(OS(=O)(=O)O)cc(OCc3ccc(COc4cc(OS(=O)(=O)O)cc5oc(-c6ccc(OS(=O)(=O)O)cc6)cc(=O)c45)cc3)c12` the figure was 89%.

As for `Cc1cc(COc2cc(OS(=O)(=O)O)cc3oc(-c4ccc(OS(=O)(=O)O)c(OS(=O)(=O)O)c4)c(OS(=O)(=O)O)c(=O)c23)c(C)cc1COc1cc(OS(=O)(=O)O)cc2oc(-c3ccc(OS(=O)(=O)O)c(OS(=O)(=O)O)c3)c(OS(=O)(=O)O)c(=O)c12`, the Activity in experiment [5] was 90%. The same compound had an Efficacy in experiment [1] of 104%. `O=c1c(OS(=O)(=O)O)c(-c2ccc(OS(=O)(=O)O)c(OS(=O)(=O)O)c2)oc2cc(OS(=O)(=O)O)cc(OCCCCOc3cc(OS(=O)(=O)O)cc4oc(-c5ccc(OS(=O)(=O)O)c(OS(=O)(=O)O)c5)c(OS(=O)(=O)O)c(=O)c34)c12` displayed an Efficacy in experiment [1] of 72%.

On to `O=c1c(OS(=O)(=O)O)c(-c2ccc(OS(=O)(=O)O)c(OS(=O)(=O)O)c2)oc2cc(OS(=O)(=O)O)cc(OCc3cccc(COc4cc(OS(=O)(=O)O)cc5oc(-c6ccc(OS(=O)(=O)O)c(OS(=O)(=O)O)c6)c(OS(=O)(=O)O)c(=O)c45)n3)c12`, for which the Efficacy in experiment [1] is 90%.
